In brackets after ≈: the same amount, converted by molar mass. Values belong to the compound of their own block, whether it stands above or below them.
How the values were obtained:
[1] = tested on: Pseudomonas aeruginosa; experiment: Inhibition of Pseudomonas aeruginosa PAM1723 MexAB-OprM assessed as drug level required to decrease MIC of levofloxacin in presence of 0.125% HAS
Summary of the method: (§1)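 P. aeruginosa PAM1723 overexpresses MexAB-OprM, with MexCD-OprJ and MexEF-OprN disrupted. The partner antibiotic's MIC was measured with and without inhibitor by NCCLS broth microdilution in Mueller–Hinton broth. Inoculum was 1 × 10⁶ CFU/mL, incubated 18 h at 37 °C, and growth was read visually. The value is the minimum inhibitor concentration that lowers the partner's MIC 8-fold (MPC₈).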

[2] = Aqueous solubility at pH 6.8; type: physicochemical; settings: buffer
[3] = tested on: Pseudomonas aeruginosa; experiment: Inhibition of Pseudomonas aeruginosa PAM1723 MexAB-OprM assessed as drug level required to decrease MIC of aztreonam; summary of the method: as §1
[4] = tested on: Pseudomonas aeruginosa; experiment: Inhibition of Pseudomonas aeruginosa PAM1723 MexAB-OprM assessed as drug level required to decrease MIC of levofloxacin; summary of the method: as §1
[5] = tested on: Mus musculus; experiment: Toxicity in mouse assessed as lethal effect at 100 mg/kg, iv; type: organism-based; design: dose 100 mg/kg, route intravenous; settings: in vivo
Summary of the method: (§2)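 Mice received a single intravenous dose at 50 or 100 mg/kg in groups of three. The read-out was the number of deaths per group.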

[6] = tested on: Mus musculus; experiment: Toxicity in mouse assessed as lethal effect at 50 mg/kg, iv; type: organism-based; design: dose 50 mg/kg, route intravenous; settings: in vivo; summary of the method: as §2
[7] = Drug level in Sprague-Dawley rat serum at 20 mg/kg, iv after 2 hrs; type: ADME, organism-based; design: dose 20 mg/kg, route intravenous; settings: read-out: Activity
Summary of the method: (§3)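 Rats received a 2 h intravenous infusion at 1.25, 5 or 20 mg/kg, given with AZT 1000 mg/kg in 40 mL/kg 0.0005 N NaOH-saline. Blood was drawn at 40, 80 and 120 min into the infusion, then 0.25, 0.5, 1, 2 and 4 h after it ended. Plasma was stored at −20 °C and extracted with MeCN using propranolol as internal standard.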

[8] = Mean residential time (0 to infinity) in cynomolgus monkey at 1 mg/kg, iv; type: ADME, organism-based, Macaca fascicularis; design: dose 1 mg/kg, route intravenous; settings: in vivo
Summary of the method: (§4)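 Monkeys received a 1 h intravenous infusion at 1 or 5 mg/kg in 10 mL/kg saline. Plasma was processed as for the rat samples: centrifuged, stored at −20 °C, then MeCN extraction with propranolol internal standard.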

[9] = tested on: Rattus norvegicus; experiment: Half life in Sprague-Dawley rat at 1.25 mg/kg, iv; type: ADME, organism-based; design: dose 1.25 mg/kg, route intravenous; settings: in vivo; summary of the method: as §3
[10] = Half life in cynomolgus monkey at 1 mg/kg, iv; type: ADME, organism-based, Macaca fascicularis; design: dose 1 mg/kg, route intravenous; settings: in vivo; summary of the method: as §4
[11] = tested on: Rattus norvegicus; experiment: Volume of distribution at steady state (0 to infinity) in Sprague-Dawley rat at 1.25 mg/kg, iv; type: ADME, organism-based; design: dose 1.25 mg/kg, route intravenous; settings: in vivo; summary of the method: as §3
[12] = Volume of distribution at steady state (0 to infinity) in cynomolgus monkey at 1 mg/kg, iv; type: ADME, organism-based, Macaca fascicularis; design: dose 1 mg/kg, route intravenous; settings: in vivo, read-out: Vdss; summary of the method: as §4
[13] = AUC (0 to infinity) in Sprague-Dawley rat at 1.25 mg/kg, iv; type: ADME, organism-based; design: time infinity, dose 1.25 mg/kg, route intravenous; settings: plasma
Summary of the method: (§5)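 Rats (SD) given compound by 2 h intravenous infusion with AZT 1000 mg/kg, in 40 mL/kg 0.0005 N NaOH-saline. Blood sampled at 40, 80 and 120 min into infusion and 0.25, 0.5, 1, 2 and 4 h after its end. Plasma stored at −20 °C, spiked with propranolol internal standard, extracted with MeCN and centrifuged before analysis.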

[14] = AUC (0 to infinity) in Sprague-Dawley rat at 5 mg/kg, iv; type: ADME, organism-based; design: time infinity, dose 5 mg/kg, route intravenous; settings: plasma; summary of the method: as §5
[15] = Volume of distribution at steady state (0 to infinity) in cynomolgus monkey at 5 mg/kg, iv; type: ADME, organism-based, Macaca fascicularis; design: dose 5 mg/kg, route intravenous; settings: in vivo, read-out: Vdss; summary of the method: as §4
[16] = tested on: Rattus norvegicus; experiment: Volume of distribution at steady state (0 to infinity) in Sprague-Dawley rat at 20 mg/kg, iv; type: ADME, organism-based; design: dose 20 mg/kg, route intravenous; settings: in vivo; summary of the method: as §3
[17] = tested on: Rattus norvegicus; experiment: Volume of distribution at steady state (0 to infinity) in Sprague-Dawley rat at 5 mg/kg, iv; type: ADME, organism-based; design: dose 5 mg/kg, route intravenous; settings: in vivo; summary of the method: as §3
[18] = Half life in cynomolgus monkey at 5 mg/kg, iv; type: ADME, organism-based, Macaca fascicularis; design: dose 5 mg/kg, route intravenous; settings: in vivo; summary of the method: as §4
[19] = Drug level in cynomolgus monkey serum at 5 mg/kg, iv after 1 hr; type: ADME, organism-based, Macaca fascicularis; design: dose 5 mg/kg, route intravenous; settings: read-out: Activity; summary of the method: as §4
[20] = Drug level in Sprague-Dawley rat serum at 1.25 mg/kg, iv after 2 hrs; type: ADME, organism-based; design: dose 1.25 mg/kg, route intravenous; settings: read-out: Activity; summary of the method: as §3
[21] = Drug level in Sprague-Dawley rat serum at 5 mg/kg, iv after 2 hrs; type: ADME, organism-based; design: dose 5 mg/kg, route intravenous; settings: read-out: Activity; summary of the method: as §3
[22] = tested on: Rattus norvegicus; experiment: Half life in Sprague-Dawley rat at 5 mg/kg, iv; type: ADME, organism-based; design: dose 5 mg/kg, route intravenous; settings: in vivo; summary of the method: as §3
[23] = tested on: Rattus norvegicus; experiment: Mean residential time (0 to infinity) in Sprague-Dawley rat at 20 mg/kg, iv; type: ADME, organism-based; design: dose 20 mg/kg, route intravenous; settings: in vivo; summary of the method: as §3
[24] = Clearance (0 to infinity) in cynomolgus monkey at 5 mg/kg, iv; type: ADME, organism-based, Macaca fascicularis; design: dose 5 mg/kg, route intravenous; settings: in vivo; summary of the method: as §4
[25] = tested on: Rattus norvegicus; experiment: Mean residential time (0 to infinity) in Sprague-Dawley rat at 1.25 mg/kg, iv; type: ADME, organism-based; design: dose 1.25 mg/kg, route intravenous; settings: in vivo; summary of the method: as §3
[26] = Clearance (0 to infinity) in cynomolgus monkey at 1 mg/kg, iv; type: ADME, organism-based, Macaca fascicularis; design: dose 1 mg/kg, route intravenous; settings: in vivo; summary of the method: as §4
[27] = tested on: Rattus norvegicus; experiment: Half life in Sprague-Dawley rat at 20 mg/kg, iv; type: ADME, organism-based; design: dose 20 mg/kg, route intravenous; settings: in vivo; summary of the method: as §3
[28] = tested on: Rattus norvegicus; experiment: Mean residential time (0 to infinity) in Sprague-Dawley rat at 5 mg/kg, iv; type: ADME, organism-based; design: dose 5 mg/kg, route intravenous; settings: in vivo; summary of the method: as §3
[29] = Mean residential time (0 to infinity) in cynomolgus monkey at 5 mg/kg, iv; type: ADME, organism-based, Macaca fascicularis; design: dose 5 mg/kg, route intravenous; settings: in vivo; summary of the method: as §4
[30] = AUC (0 to infinity) in cynomolgus monkey at 5 mg/kg, iv; type: ADME, organism-based, Macaca fascicularis; design: time infinity, dose 5 mg/kg, route intravenous; settings: plasma
Summary of the method: (§6)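 Monkeys given compound alone by 1 h intravenous infusion in 10 mL/kg saline. Plasma prepared and analysed as in the rat study: propranolol internal standard, MeCN extraction, centrifugation.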

[31] = AUC (0 to infinity) in Sprague-Dawley rat at 20 mg/kg, iv; type: ADME, organism-based; design: time infinity, dose 20 mg/kg, route intravenous; settings: plasma; summary of the method: as §5
[32] = Drug level in cynomolgus monkey serum at 1 mg/kg, iv after 1 hr; type: ADME, organism-based, Macaca fascicularis; design: dose 1 mg/kg, route intravenous; settings: read-out: Activity; summary of the method: as §4
[33] = AUC (0 to infinity) in cynomolgus monkey at 1 mg/kg, iv; type: ADME, organism-based, Macaca fascicularis; design: time infinity, dose 1 mg/kg, route intravenous; settings: plasma; summary of the method: as §6

SMILES: CC(C)(C)c1csc(NC(=O)c2ccn3c(=O)c(/C=C/c4nnn[nH]4)c(N4CCC[C@@H](OC(=O)NCC[N+](C)(C)CC(N)=O)C4)nc3c2)n1
Activity [1]: 4 µg/mL
solubility [2]: 95 µg/mL
Activity [3]: 4 µg/mL
Activity [4]: 4 µg/mL
Activity [5]: Non-toxic

SMILES: CN(C)CCNC(=O)O[C@@H]1CCCN(c2nc3cc(C(=O)Nc4nc(C(C)(C)C)cs4)ccn3c(=O)c2/C=C/c2nnn[nH]2)C1
Activity [1]: 4 µg/mL
Activity [3]: 1 µg/mL
Activity [4]: 2 µg/mL
Activity [6]: Non-toxic

SMILES: CC(C)(C)c1csc(NC(=O)c2ccn3c(=O)c(/C=C/c4nnn[nH]4)c(N4CCC/C(=C\C(=O)NCC[N+](C)(C)CC(=O)[O-])C4)nc3c2)n1
Activity [1]: > 16 µg/mL
Activity [2]: Not Active
Activity [3]: 8 µg/mL
Activity [4]: 16 µg/mL

SMILES: CC(C)(C)c1csc(NC(=O)c2ccn3c(=O)c(/C=C/c4nnn[nH]4)c(N4CCC[C@@H](OC(=O)NCC[N+](C)(C)CC(=O)[O-])C4)nc3c2)n1
concentration at 2 h [7]: 8040 ng/mL
MRT inf [8]: 36.8 min
t1/2 [9]: 13.8 min
half-life [10]: 16.8 min
Vdss [11]: 3.049 L/kg
Vd [12]: 0.414 L/kg
AUC(0-inf) [13]: 486 ng·h/mL
AUC(0-inf) [14]: 3530 ng·h/mL
Activity [1]: 4 µg/mL
Vd [15]: 0.4 L/kg
Vdss [16]: 1.71 L/kg
Vdss [17]: 1.712 L/kg
half-life [18]: 24.6 min
concentration at 1 h [19]: 7640 ng/mL
solubility [2]: 747 µg/mL (≈ 1080 µM)
concentration at 2 h [20]: 262 ng/mL
concentration at 2 h [21]: 1840 ng/mL
t1/2 [22]: 10.8 min
Activity [3]: 2 µg/mL
MRT [23]: 72.9 min
clearance [24]: 10.7 mL/min/kg
MRT [25]: 71.16 min
clearance [26]: 11.2 mL/min/kg
t1/2 [27]: 15 min
MRT [28]: 72.54 min
MRT inf [29]: 37.5 min
AUC(0-inf) [30]: 7890 ng·h/mL
AUC(0-inf) [31]: 14200 ng·h/mL
Activity [4]: 2 µg/mL
Activity [5]: Non-toxic
concentration at 1 h [32]: 1220 ng/mL
AUC(0-inf) [33]: 1490 ng·h/mL

SMILES: CC(C)(C)c1csc(NC(=O)c2ccn3c(=O)c(/C=C/c4nnn[nH]4)c(N4CCC[C@@H](OC(N)=O)C4)nc3c2)n1
Activity [1]: 2 µg/mL
solubility [2]: 9.2 µg/mL (≈ 16.3 µM)
Activity [3]: < 0.25 µg/mL
Activity [4]: 0.5 µg/mL

SMILES: CC(C)(C)c1csc(NC(=O)c2ccn3c(=O)c(/C=C/c4nnn[nH]4)c(N4CCC[C@@H](CC(=O)NCC[N+](C)(C)CC(=O)[O-])C4)nc3c2)n1
Activity [1]: 8 µg/mL
solubility [2]: 860 µg/mL (≈ 1240 µM)
Activity [3]: 4 µg/mL
Activity [4]: 4 µg/mL

SMILES: CC(C)(C)c1csc(NC(=O)c2ccn3c(=O)c(/C=C/c4nnn[nH]4)c(N4CCC(OC(=O)NCC[N+](C)(C)CC(=O)[O-])CC4)nc3c2)n1
Activity [1]: 16 µg/mL
solubility [2]: 170 µg/mL (≈ 245 µM)
Activity [3]: 4 µg/mL
Activity [4]: 8 µg/mL

Next, values leading:

Activity [1]: 4 µg/mL
solubility [2]: 610 µg/mL (≈ 862 µM)
Activity [3]: 2 µg/mL
Activity [4]: 4 µg/mL
SMILES: CC(C)(C)c1csc(NC(=O)c2ccn3c(=O)c(/C=C/c4nnn[nH]4)c(N4CCC[C@@H](OC(=O)NCCC[N+](C)(C)CC(=O)[O-])C4)nc3c2)n1

solubility [2]: 547 µg/mL
SMILES: CC(C)(C)c1csc(NC(=O)c2ccn3c(=O)c(/C=C/c4nnn[nH]4)c(N4CCC[C@H](OC(=O)NCC[N+](C)(C)C)C4)nc3c2)n1

Activity [1]: 4 µg/mL
Activity [3]: 2 µg/mL
Activity [4]: 2 µg/mL
SMILES: CC(C)(C)c1csc(NC(=O)c2ccn3c(=O)c(/C=C/c4nnn[nH]4)c(N4CCC[C@@H](OC(=O)NCC[N+](C)(C)C)C4)nc3c2)n1

— ChEMBL document CHEMBL1140485, “MexAB-OprM specific efflux pump inhibitors in Pseudomonas aeruginosa. Part 7: highly soluble and in vivo active quaternary ammonium analogue D13-9001, a potential preclinical candidate” (Bioorg Med Chem, 2007)
